Assay results of several laboratories.
Target: Serine/threonine-protein kinase 26 (STK26, Homo sapiens, UniProt Q9P289)

Compound | effect on | mode | method | cell line | tested at | measurement | value
N#CC1(c2ccccn2)CCN(Cc2cc(C(=O)O)c(=O)n3ccccc23)CC1 | cell-free assay | – | competition with immobilised ligand | – | 1 µM | remaining binding | 100%
Cn1cc(-c2cc(F)cc(N3CCn4c(cc5c4CCCC5)C3=O)c2CO)cc(Nc2ccc(N3CCN(C4COC4)CC3)cn2)c1=O | enzyme activity | inhibitor | – | – | 0.1 µM | inhibition | 14%
CC(C)(C)c1cc(C=C(C#N)C#N)cc(Br)c1O | enzyme activity | inhibitor | – | – | 0.5 µM | remaining activity | 95.2%
Nc1ncc(-c2nc(N3CCOCC3)nc(N3CCOCC3)n2)c(C(F)F)n1 | binding | – | competition with immobilised ligand | – | 10 µM | remaining binding | 91%
CCN1CCN(Cc2ccc(NC(=O)c3ccc(C)c(/C=C/c4cnc5[nH]ccc5c4OC)c3)cc2C(F)(F)F)CC1 | target engagement in cells | inhibitor | chemoproteomics | A-375 | 50 nM | inhibition | -14.9%
COc1ncccc1-c1cnn2ccc(N3CCN(C(=O)OC(C)C)CC3)nc12 | binding | – | competition with immobilised ligand | – | 1 µM | remaining binding | 92%
O=c1[nH]c2ccccc2n1C1CCN(Cc2ccc(-c3[nH]c4cc5ncnc5cc4nc3-c3ccccc3)cc2)CC1 | cell-free assay | – | – | – | 0.5 µM | remaining signal | 102%
Cn1cncc1[C@@](O)(COc1ccc(C#N)cc1-c1ccc(OC(F)(F)F)cc1)c1ccc(C#N)cc1 | cell-free assay | – | competition with immobilised ligand | – | 1 µM | remaining binding | 99%
Cc1nn(C)cc1-c1nc2c(N3CCN(Cc4ccc(Cl)cc4)CC3)c(Cl)cnc2[nH]1 | binding | – | competition with immobilised ligand | – | 1 µM | remaining binding | 100%
